Source: PubChem BioAssay (several laboratories)
Hits are enriched below; roughly 3% of the tested compounds scored in any of these assays.
PLC-gamma1 inh – PLC-gamma1 enzyme inhibitors, primary screen, biochemical, fluorescence, purified enzyme; 1-phosphatidylinositol 4,5-bisphosphate phosphodiesterase gamma-1 (Homo sapiens), P19174; fluorogenic substrate; inhibition, % at 12.2 µM; hit rate 0.84% among 370,000; in the data active means inhibition above about 9.5%
PLC-beta3 inh – human PLC-beta3 inhibitors, primary screen, biochemical, fluorescence | inhibition, % at 12.2 µM | 1-phosphatidylinositol 4,5-bisphosphate phosphodiesterase beta-3 (Homo sapiens), Q01970 | Purified PLC-beta3, fluorogenic substrate | hit rate 0.18% among 370,000 | AID 720704, 2013; in the data active means inhibition above about 11%
KLK7 zymogen act – proKLK7 zymogen activators, primary screen, biochemical, fluorescence intensity; purified proKLK7, EDANS-DABCYL substrate fluorescence; 100% is mature enzyme control, 0% vehicle; activation, % at 7 µM; hit rate 0.9% among 370,000; Kallikrein-7 (Homo sapiens), P49862;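 active means activation above the mean of all tested compounds plus 3 SD, computed per campaign excluding outliers beyond control limits, cut at about 13% in these data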
Tn6 DDE FP – inhibitors of Tn6 peptide binding to fibrin DD(E), primary screen, biochemical, fluorescence polarization, human fibrin, Tn6 probe; inhibition, % at 8.3 µM; hit rate 0.21% among 370,000; Fibrin DD(E) TRITC-Tn6 fluorescence polarization displacement;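 active means inhibition above a per-campaign cutoff: mean of compounds within control limits plus 3 SD, cut at about 15% in these data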
NRP1-CendR mod – modulators of CendR peptide binding to NRP-1, primary screen, biochemical, fluorescence polarization, uHTS | hit rate 0.85% among 360,000 | Neuropilin-1 (Homo sapiens), O14786 | FAM-RPARPAR peptide binding to NRP-1 | AID 602438, 2012 | inhibition, % at 25 µM;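 active means inhibition or corrected inhibition above about 18%, plus a signal ratio from 0.5 to 1.5, limit read from the data, passing the limit was not always enough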
Target sequence (O14786 whole entry, looked up): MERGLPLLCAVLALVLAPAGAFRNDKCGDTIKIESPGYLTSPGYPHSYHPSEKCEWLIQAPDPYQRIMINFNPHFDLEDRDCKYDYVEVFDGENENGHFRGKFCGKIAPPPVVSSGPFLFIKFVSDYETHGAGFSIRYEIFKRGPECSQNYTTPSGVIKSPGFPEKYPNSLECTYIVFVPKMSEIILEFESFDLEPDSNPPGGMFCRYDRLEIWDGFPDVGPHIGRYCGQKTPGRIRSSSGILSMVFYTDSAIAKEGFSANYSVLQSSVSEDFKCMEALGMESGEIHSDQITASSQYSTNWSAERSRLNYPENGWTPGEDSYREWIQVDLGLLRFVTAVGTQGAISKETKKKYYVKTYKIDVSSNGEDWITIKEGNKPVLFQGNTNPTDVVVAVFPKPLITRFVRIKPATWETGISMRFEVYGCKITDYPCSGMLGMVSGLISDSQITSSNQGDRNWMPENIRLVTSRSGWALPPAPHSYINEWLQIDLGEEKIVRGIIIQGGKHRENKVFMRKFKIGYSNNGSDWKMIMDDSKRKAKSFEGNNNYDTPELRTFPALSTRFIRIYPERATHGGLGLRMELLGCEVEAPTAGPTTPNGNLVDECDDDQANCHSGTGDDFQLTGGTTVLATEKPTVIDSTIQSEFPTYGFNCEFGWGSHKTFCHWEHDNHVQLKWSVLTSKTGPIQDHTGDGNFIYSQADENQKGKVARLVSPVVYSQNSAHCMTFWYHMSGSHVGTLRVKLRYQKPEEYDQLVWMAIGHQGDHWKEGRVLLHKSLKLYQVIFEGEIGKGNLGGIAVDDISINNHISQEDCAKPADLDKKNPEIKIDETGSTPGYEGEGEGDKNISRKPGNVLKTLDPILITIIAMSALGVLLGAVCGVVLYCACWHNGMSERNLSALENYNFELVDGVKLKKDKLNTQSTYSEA
Tn7 DDE FP – inhibitors of Tn7 peptide binding to fibrin DD(E), primary screen, biochemical, fluorescence polarization, human fibrin, Tn7 probe | AID 720508, 2013 | hit rate 0.13% among 370,000 | FP displacement of FITC-Tn7 peptide from fibrin DD(E); 0% = median of compound wells per plate | inhibition, % at 8.3 µM | Fibrinogen beta chain (Homo sapiens), P02675;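 active means inhibition above the mean of compounds falling within the control limits plus 3 SD of them, cut at about 14% in these data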
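Assay system: Human clot-derived fibrin DD(E) complex | Buffer or medium: Tris/NaCl/CaCl2 buffer, pH 7.8 | Repeats: One replicate per compound | Benchmarks: Aha-Tn7 high control | Measure: % inhibition scaled between sample-field median and high-control FP | Schedule: 10 min plus 3 h, room temperature | Signal: Fluorescence polarization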
Each line names hits and unclear results; the compound was inactive in the other large screens.

CC(=O)Nc1ccc(C(=O)NNC(=O)c2csc(N3CCOCC3)n2)cc1	none
COc1ccc(S(=O)(=O)Nc2ccc(N3CCOCC3)cc2)cc1[N+](=O)[O-]	NRP1-CendR mod 25
C#CCn1c(=NC(=O)c2ccccc2[N+](=O)[O-])sc2cc(S(C)(=O)=O)ccc21	none
CCOC(=O)[C@@H]1[C@H]2COc3cc(OC)ccc3[C@H]2N2C(=O)N(c3cccc(F)c3)C(=O)[C@@]12C	NRP1-CendR mod 25
COc1ccc(C(=O)OCCCN(C)C2CN(Cc3cn(Cc4ccccc4Cl)nn3)S(=O)(=O)C2)cc1OC (stereo unspecified)	none (no result: NRP1-CendR mod)
Cn1c(=O)cc(OCC(=O)N2CCN(c3ccccc3Cl)CC2)c2ccccc21	none (no result: NRP1-CendR mod)
COc1ccc(/C=C2/C(=O)N(c3ccccc3)N=C2C)cc1OC	PLC-gamma1 inh 19
CCc1c(C)nc2ncnn2c1N1CCCC(C(=O)Nc2ccc(NC(C)=O)cc2)C1 (stereo unspecified)	NRP1-CendR mod 29
CC(=O)Nc1ccc(C2=NN(C)C(=NCc3ccccc3)SC2)cc1	NRP1-CendR mod 30
CCOc1ccc(CCNC(=O)c2ccc(F)c(S(=O)(=O)N3CCOCC3)c2)cc1OCC	NRP1-CendR mod 23.3
CCOC(=O)[C@@H]1[C@H]2COc3ccccc3[C@H]2N2C(=O)N(c3cccc(Cl)c3)C(=O)[C@@]12C	none (no result: PLC-gamma1 inh, PLC-beta3 inh, KLK7 zymogen act, Tn6 DDE FP, Tn7 DDE FP)
CCOC(=O)CN1C(=O)[C@]2(OCCC=C[C@H]2C)c2c(Br)cccc21	none (no result: NRP1-CendR mod)
Cn1nc(C(=O)N2CCc3ccccc3C2)c2ccccc2c1=O	none
COC(=O)C1=C(C)N(C)C(=NCc2ccccc2)NC1c1cccc(Cl)c1 (stereo unspecified)	none (no result: NRP1-CendR mod)
CN(Cc1cnn(C)c1)C(=O)c1cc2ccccc2oc1=O	NRP1-CendR mod 52
O=C(/C=C/c1ccccc1)c1ccccn1	NRP1-CendR mod 37
Cc1cc(NC(=O)COC(=O)CCNS(=O)(=O)c2cccc(C(F)(F)F)c2)no1	none
C=CCN1C(=O)[C@@H](CC(=O)NCC23CC4CC(CC(C4)C2)C3)[C@]2(C(=O)OCC)CCCCC/C=C/12	none (no result: NRP1-CendR mod)
CCn1c(C)nc2cc(OC)ccc21	NRP1-CendR mod 21
Cc1c(NC(=O)c2c(F)c(F)c(F)c(F)c2F)c(=O)n(-c2ccccc2)n1C	none
COc1ccc(-c2nc(C#N)c(NCCCN3CCOCC3)o2)cc1	none
Cc1ccc(Cl)c(NC(=O)CSc2cccc[n+]2[O-])c1Cl	NRP1-CendR mod 28
COC(=O)[C@]12C[C@H](CC(=O)NCCc3ccccc3OC)C(=O)N(Cc3ccco3)C1=C[C@H](C(C)(C)C)O[C@@H]2C	none (no result: NRP1-CendR mod)
Cc1[nH]nc2c1C(c1cccc(C(F)(F)F)c1)N(Cc1ccccc1)C2=O (stereo unspecified)	none (no result: NRP1-CendR mod)
CCN(CC)C(=O)CSc1nnc(-c2c[nH]c3ccccc23)o1	NRP1-CendR mod 31
C=CCOc1c(CNc2ncn[nH]2)cccc1OCC	NRP1-CendR mod 28.5
O=C(Nc1ccc(Cl)c(C(F)(F)F)c1)[C@@H]1CC=C[C@@H]2CCN(C3CC3)C(=O)[C@@H]21	NRP1-CendR mod 24
CCCn1c(C(CO)Nc2nc(-c3cccc(Br)c3)cs2)nc2ccccc21 (stereo unspecified)	none
O=C(C(=Cc1ccc(O)cc1)c1ccccc1)c1ccccc1	PLC-gamma1 inh 11
COc1ccc([C@H]2[C@H]3C=CC[C@@H](C)[C@@H]3C(=O)N2Cc2ccccc2)cc1Cl	NRP1-CendR mod 28
COc1ccc(NC(=O)N(C)[C@H]2C[C@H]3c4[nH]c5c(-c6ccccc6)cccc5c4CCN3C(=O)[C@H]2[C@H](C)O)cc1	none (no result: NRP1-CendR mod)
O=C(NCCC(F)(F)F)C1Cc2c(-c3ccc(Cl)cc3)ccnc2O1 (stereo unspecified)	NRP1-CendR mod 27
O=C(Nc1ccc(F)cc1F)C1CCCN1S(=O)(=O)c1cccnc1 (stereo unspecified)	none (no result: NRP1-CendR mod)
O=C(Nc1ccccc1Cl)c1cccs1	NRP1-CendR mod 26
